Columns and labels:
[1] = target: T1, Inhibitor of nuclear factor kappa-B kinase subunit beta (Homo sapiens) (UniProt O14920); test: Inhibition of IKK-beta at 1 uM
T1 sequence (whole entry): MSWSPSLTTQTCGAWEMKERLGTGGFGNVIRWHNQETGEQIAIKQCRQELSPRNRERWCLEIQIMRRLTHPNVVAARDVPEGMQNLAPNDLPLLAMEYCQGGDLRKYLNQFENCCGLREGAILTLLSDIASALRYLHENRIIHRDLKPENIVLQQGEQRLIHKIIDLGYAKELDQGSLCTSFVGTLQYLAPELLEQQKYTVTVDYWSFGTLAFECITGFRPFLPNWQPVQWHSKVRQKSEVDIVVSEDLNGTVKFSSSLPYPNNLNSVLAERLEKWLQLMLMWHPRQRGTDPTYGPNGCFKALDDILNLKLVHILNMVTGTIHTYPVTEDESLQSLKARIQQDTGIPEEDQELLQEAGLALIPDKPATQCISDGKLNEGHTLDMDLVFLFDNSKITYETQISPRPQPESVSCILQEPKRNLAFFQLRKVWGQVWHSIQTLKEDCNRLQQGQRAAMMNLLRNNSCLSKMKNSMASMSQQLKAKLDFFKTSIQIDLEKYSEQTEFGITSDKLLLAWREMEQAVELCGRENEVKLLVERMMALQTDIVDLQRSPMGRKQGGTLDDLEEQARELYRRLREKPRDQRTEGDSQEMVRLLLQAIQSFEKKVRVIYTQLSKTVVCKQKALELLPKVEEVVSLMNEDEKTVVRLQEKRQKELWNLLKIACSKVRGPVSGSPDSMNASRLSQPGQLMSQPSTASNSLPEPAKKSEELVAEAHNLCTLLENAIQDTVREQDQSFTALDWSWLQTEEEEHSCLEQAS

[2] = tested on: Hepatocyte growth factor receptor (Homo sapiens), P08581 [Y1235D]; test: Inhibition of MET Y1235D mutant at 1 uM
[3] = target: Mitogen-activated protein kinase kinase kinase 9 (Homo sapiens) (UniProt P80192); test: Inhibition of MLK1 at 1 uM
Chain of Mitogen-activated protein kinase kinase kinase 9 (Homo sapiens) (P80192 whole entry, looked up): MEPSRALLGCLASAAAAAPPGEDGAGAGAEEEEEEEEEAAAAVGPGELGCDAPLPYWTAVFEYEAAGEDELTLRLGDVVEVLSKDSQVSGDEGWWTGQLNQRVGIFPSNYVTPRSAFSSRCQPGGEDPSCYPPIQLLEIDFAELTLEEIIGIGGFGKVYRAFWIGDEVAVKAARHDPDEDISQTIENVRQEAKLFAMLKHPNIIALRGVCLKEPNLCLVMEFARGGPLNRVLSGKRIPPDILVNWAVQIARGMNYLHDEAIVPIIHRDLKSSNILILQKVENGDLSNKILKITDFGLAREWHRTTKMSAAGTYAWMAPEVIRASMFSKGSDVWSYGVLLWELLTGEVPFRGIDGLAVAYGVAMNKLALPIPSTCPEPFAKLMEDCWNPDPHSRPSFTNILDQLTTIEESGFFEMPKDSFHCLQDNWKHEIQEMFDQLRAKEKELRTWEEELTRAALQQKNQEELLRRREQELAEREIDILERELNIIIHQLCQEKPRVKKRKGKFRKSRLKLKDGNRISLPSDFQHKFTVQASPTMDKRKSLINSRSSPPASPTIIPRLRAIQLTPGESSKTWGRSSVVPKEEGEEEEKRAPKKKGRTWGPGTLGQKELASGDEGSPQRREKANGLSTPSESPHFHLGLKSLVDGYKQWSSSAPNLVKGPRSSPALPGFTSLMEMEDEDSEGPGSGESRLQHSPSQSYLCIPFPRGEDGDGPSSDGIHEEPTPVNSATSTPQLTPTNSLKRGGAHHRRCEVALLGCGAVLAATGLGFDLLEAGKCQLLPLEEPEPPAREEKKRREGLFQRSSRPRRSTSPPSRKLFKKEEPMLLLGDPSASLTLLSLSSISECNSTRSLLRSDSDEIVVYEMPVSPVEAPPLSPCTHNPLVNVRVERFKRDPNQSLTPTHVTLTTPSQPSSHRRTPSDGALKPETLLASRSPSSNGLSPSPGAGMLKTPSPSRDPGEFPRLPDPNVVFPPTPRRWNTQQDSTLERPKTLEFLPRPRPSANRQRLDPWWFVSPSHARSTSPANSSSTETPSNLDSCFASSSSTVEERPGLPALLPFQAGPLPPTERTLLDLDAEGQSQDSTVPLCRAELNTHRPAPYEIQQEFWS

[4] = target: Serine/threonine-protein kinase N1 (Homo sapiens) (UniProt Q16512); test: Inhibition of PKN1 at 1 uM
Chain of Serine/threonine-protein kinase N1 (Homo sapiens) (Q16512 2-942 limits assumed): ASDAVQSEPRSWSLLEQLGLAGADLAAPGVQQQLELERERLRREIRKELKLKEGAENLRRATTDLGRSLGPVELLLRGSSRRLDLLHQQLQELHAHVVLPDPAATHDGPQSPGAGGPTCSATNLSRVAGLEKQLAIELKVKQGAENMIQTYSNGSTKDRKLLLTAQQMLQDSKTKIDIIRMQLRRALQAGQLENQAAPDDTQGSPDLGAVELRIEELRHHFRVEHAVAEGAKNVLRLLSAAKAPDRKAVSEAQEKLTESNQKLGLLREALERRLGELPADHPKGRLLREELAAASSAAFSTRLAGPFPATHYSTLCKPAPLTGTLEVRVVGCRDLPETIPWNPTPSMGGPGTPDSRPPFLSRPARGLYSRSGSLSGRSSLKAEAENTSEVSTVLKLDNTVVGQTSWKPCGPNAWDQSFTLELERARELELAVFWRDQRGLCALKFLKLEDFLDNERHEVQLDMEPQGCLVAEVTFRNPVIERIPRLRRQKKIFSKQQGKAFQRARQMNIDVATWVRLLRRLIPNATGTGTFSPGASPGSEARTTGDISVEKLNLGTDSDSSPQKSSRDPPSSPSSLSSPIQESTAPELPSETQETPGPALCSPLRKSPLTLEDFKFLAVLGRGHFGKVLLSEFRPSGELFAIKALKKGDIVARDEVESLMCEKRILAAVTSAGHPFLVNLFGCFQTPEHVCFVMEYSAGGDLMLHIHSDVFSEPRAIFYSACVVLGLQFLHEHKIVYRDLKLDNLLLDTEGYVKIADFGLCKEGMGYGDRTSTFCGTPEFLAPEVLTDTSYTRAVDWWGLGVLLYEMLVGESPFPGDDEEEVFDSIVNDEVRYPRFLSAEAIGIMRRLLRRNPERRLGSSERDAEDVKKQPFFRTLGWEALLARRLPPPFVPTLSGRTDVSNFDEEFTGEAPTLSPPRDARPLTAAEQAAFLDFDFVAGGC

[5] = target: Receptor-interacting serine/threonine-protein kinase 2 (Homo sapiens) (UniProt O43353); test: Inhibition of RIPK2 at 1 uM
Chain of Receptor-interacting serine/threonine-protein kinase 2 (Homo sapiens) (O43353 whole entry, the tested form may be a part): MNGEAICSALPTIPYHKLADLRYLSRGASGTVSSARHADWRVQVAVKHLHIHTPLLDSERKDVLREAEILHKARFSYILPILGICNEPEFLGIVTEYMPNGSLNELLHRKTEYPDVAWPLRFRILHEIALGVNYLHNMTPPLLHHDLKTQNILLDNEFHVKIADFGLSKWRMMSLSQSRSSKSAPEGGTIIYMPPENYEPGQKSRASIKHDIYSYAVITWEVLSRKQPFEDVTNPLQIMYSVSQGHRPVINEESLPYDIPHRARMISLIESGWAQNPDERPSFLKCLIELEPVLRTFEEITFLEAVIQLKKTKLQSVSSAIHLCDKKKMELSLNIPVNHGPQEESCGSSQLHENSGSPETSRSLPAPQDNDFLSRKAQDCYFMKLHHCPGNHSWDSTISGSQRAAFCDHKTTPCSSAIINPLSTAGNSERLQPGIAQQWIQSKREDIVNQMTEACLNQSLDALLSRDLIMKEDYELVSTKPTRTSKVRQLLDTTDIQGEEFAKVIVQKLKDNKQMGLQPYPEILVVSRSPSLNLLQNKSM

[6] = target: Ribosomal protein S6 kinase alpha-1 (Homo sapiens) (UniProt Q15418); test: Inhibition of RPS6KA1 C-terminal domain2 at 1 uM
[7] = target: Proto-oncogene tyrosine-protein kinase Src (Homo sapiens) (UniProt P12931); test: Inhibition of SRC at 1 uM
Chain of Proto-oncogene tyrosine-protein kinase Src (Homo sapiens) (P12931 2-536 limits assumed): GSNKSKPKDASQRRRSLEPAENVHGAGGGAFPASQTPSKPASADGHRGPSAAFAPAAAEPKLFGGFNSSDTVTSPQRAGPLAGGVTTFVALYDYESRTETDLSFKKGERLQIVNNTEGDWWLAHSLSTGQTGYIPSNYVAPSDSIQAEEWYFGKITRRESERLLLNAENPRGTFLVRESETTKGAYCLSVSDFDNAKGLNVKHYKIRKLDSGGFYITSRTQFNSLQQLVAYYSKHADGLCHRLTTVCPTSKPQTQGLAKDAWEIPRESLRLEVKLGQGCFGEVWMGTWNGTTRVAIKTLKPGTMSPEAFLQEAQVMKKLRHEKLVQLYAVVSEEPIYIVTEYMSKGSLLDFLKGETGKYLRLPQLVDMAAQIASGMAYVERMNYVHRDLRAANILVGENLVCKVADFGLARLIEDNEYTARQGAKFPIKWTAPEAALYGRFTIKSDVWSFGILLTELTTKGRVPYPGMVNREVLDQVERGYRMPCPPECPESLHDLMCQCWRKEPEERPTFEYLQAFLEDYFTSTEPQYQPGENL

[8] = target: Serine/threonine-protein kinase 33 (Homo sapiens) (UniProt Q9BYT3); test: Inhibition of STK33 at 1 uM
Chain of Serine/threonine-protein kinase 33 (Homo sapiens) (Q9BYT3 whole entry, looked up): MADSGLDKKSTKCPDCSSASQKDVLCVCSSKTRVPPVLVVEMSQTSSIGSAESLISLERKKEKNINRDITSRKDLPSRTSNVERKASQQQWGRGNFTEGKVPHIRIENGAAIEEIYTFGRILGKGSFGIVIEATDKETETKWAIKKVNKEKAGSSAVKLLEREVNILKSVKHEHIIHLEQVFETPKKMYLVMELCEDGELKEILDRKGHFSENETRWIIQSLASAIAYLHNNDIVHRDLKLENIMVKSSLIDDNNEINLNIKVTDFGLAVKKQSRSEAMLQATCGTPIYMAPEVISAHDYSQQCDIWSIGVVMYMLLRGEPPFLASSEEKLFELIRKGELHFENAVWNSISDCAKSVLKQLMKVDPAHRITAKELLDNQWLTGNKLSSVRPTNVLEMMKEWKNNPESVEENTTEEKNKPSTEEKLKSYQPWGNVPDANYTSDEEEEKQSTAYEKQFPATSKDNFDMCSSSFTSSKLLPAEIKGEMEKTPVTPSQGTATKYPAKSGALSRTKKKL

[9] = target: Serine/threonine-protein kinase 32C (Homo sapiens) (UniProt Q86UX6); test: Inhibition of YANK3 at 1 uM
Chain of Serine/threonine-protein kinase 32C (Homo sapiens) (Q86UX6 whole entry, the tested form may be a part): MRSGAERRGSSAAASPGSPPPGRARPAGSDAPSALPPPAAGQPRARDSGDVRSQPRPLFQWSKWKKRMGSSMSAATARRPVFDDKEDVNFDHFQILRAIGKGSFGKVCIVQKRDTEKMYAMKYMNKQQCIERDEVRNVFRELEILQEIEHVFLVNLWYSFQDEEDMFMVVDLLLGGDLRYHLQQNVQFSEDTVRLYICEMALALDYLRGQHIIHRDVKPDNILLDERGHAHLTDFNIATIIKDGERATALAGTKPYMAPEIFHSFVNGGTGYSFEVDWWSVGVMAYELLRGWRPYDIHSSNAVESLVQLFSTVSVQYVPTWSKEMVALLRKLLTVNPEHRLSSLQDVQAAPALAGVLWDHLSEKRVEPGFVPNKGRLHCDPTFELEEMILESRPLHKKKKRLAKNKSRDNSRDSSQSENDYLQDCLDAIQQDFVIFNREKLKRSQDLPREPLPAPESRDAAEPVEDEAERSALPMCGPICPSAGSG

[10] = target: T2, Ankyrin repeat and protein kinase domain-containing protein 1 (Homo sapiens) (UniProt Q8NFD2); test: Inhibition of ANKK1 at 1 uM
T2 sequence (whole entry): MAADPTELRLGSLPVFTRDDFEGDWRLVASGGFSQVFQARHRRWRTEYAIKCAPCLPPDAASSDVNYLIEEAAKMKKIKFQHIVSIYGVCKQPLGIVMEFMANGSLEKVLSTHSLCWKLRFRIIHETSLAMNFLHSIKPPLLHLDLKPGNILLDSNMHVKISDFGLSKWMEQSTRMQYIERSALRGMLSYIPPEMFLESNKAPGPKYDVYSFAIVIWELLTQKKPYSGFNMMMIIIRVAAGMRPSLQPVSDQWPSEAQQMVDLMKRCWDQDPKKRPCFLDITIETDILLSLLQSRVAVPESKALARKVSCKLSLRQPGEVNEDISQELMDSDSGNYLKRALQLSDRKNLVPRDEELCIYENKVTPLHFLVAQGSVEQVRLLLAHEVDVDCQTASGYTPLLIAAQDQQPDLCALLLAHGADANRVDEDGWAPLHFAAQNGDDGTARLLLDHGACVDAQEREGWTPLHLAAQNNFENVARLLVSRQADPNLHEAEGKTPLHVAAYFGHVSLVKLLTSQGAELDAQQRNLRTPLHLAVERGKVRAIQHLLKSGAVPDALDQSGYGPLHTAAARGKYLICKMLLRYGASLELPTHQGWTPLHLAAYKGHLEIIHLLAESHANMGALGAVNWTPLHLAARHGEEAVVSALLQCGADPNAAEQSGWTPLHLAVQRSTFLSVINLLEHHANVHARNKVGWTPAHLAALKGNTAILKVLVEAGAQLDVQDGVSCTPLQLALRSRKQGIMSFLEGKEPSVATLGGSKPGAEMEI

[11] = target: Calcium/calmodulin-dependent protein kinase type II subunit beta (Homo sapiens) (UniProt Q13554); test: Inhibition of CAMK2B at 1 uM
Chain of Calcium/calmodulin-dependent protein kinase type II subunit beta (Homo sapiens) (Q13554 whole entry): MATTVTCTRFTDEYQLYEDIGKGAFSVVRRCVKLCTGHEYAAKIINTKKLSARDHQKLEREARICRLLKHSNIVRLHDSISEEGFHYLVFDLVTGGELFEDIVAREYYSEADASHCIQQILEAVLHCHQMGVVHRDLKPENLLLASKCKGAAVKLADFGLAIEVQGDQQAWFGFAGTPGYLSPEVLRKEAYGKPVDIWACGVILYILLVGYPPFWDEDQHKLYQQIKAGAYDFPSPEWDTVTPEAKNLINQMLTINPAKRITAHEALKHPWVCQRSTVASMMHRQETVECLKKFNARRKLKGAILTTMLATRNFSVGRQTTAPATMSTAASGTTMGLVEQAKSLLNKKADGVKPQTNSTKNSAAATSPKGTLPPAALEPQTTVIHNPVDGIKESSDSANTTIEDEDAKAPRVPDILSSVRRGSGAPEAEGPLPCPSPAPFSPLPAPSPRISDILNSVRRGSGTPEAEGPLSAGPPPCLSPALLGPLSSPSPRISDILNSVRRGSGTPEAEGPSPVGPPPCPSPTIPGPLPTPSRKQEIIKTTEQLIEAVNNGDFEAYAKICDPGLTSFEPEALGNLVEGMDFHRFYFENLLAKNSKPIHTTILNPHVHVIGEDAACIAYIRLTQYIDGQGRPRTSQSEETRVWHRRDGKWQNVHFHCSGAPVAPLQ
In short: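 Ambit KINOMEscan screen at a single concentration across a 250–400 kinase panel, recorded as percent inhibition. Selectivity was expressed as S(90), the fraction of kinases inhibited >90%.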

[12] = target: T3, Serine/threonine-protein kinase DCLK2 (Homo sapiens) (UniProt Q8N568); test: Inhibition of DCAMKL2 at 1 uM
T3 sequence (whole entry): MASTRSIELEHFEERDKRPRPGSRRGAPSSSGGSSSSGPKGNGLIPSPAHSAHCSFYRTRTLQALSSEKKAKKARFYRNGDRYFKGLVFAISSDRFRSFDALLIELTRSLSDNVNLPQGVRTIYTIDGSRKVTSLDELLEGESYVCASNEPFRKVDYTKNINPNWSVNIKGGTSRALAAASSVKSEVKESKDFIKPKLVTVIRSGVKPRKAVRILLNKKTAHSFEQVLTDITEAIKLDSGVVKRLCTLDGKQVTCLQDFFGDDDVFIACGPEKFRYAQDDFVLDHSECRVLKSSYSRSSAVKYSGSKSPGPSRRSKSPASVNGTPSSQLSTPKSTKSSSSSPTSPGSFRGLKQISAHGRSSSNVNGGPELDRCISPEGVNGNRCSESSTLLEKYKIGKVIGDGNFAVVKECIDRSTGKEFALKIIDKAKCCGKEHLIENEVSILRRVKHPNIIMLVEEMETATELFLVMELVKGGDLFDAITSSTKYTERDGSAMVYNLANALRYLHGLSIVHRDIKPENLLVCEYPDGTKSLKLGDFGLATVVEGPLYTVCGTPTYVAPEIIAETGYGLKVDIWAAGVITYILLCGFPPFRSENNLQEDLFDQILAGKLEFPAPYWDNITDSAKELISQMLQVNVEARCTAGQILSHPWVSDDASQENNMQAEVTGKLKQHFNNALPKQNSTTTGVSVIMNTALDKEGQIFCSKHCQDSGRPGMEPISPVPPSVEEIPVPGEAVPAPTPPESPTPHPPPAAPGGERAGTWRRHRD

inhibition [1]	inhibition [2]	inhibition [3]	inhibition [4]	inhibition [5]	inhibition [6]	inhibition [7]	inhibition [8]	inhibition [9]	inhibition [10]	inhibition [11]	inhibition [12]	SMILES
		< 50%		< 50%	< 50%	< 50%		< 50%		< 50%		O=C(c1ccc(-c2cnc3c(c2)N(Cc2cc(Cl)ccc2C(F)(F)F)CCN3)cc1)N1CCCCC1
		< 50%		< 50%	< 50%	< 50%		< 50%		< 50%		COC1CCN(C(=O)c2ccc(-c3cnc4c(c3)N(Cc3cc(Cl)ccc3C(F)(F)F)CCN4)cc2)CC1
				< 50%	< 50%	< 50%	79.8%	< 50%		< 50%		O=C(c1ccc(-c2cnc3c(c2)N(Cc2cc(Cl)ccc2C(F)(F)F)CCN3)cc1)N1CCC(N2CCCC2)CC1

Second part, the molecule before the results:

SMILES	inhibition [1]	inhibition [2]	inhibition [3]	inhibition [4]	inhibition [5]	inhibition [6]	inhibition [7]	inhibition [8]	inhibition [9]	inhibition [10]	inhibition [11]	inhibition [12]
CC(=O)N1CCN(c2cc(-c3cnc4c(c3)N(Cc3cc(Cl)ccc3C(F)(F)F)CCN4)ccn2)CC1	< 50%	67%	< 50%	< 50%	< 50%	< 50%	< 50%	< 50%	< 50%	< 50%	< 50%	< 50%
O=C(O)c1ccc(-c2cnc3c(c2)N(Cc2cc(Cl)ccc2C(F)(F)F)CCN3)cc1			< 50%		< 50%	< 50%	< 50%		< 50%		< 50%	
CN1CCN(c2ccc(-c3cnc4c(c3)N(Cc3cc(Cl)ccc3C(F)(F)F)CCN4)cn2)CC1	< 50%	< 50%	< 50%	< 50%	< 50%	< 50%	< 50%	< 50%	< 50%	< 50%	< 50%	< 50%
CN1CCN(c2ccc(-c3cnc4c(c3)N(Cc3cc(F)ccc3F)CCN4)cn2)CC1	< 50%	< 50%	< 50%	< 50%	< 50%	< 50%	< 50%	< 50%	< 50%	< 50%	< 50%	< 50%
CN1CCN(c2ccc(-c3cnc4c(c3)N(Cc3cc(Cl)ccc3Cl)CCN4)cn2)CC1	< 50%	< 50%	< 50%	< 50%	< 50%	< 50%	< 50%	< 50%	< 50%	< 50%	< 50%	< 50%
CN1CCN(c2ccc(-c3cnc4c(c3)N(Cc3c(F)ccc(F)c3Cl)CCN4)cn2)CC1	< 50%	71%	< 50%	< 50%	< 50%	< 50%	< 50%	< 50%	< 50%	< 50%	< 50%	< 50%
FC(F)(F)c1ccc(Cl)cc1CN1CCNc2ncc(-c3ccnc(N4CCNCC4)c3)cc21	< 50%	75%	< 50%	82%	< 50%	< 50%	< 50%	< 50%	< 50%	< 50%	< 50%	96%

From ChEMBL document CHEMBL1165965, “Synthesis and structure-activity relationships of 1,2,3,4-tetrahydropyrido[2,3-b]pyrazines as potent and selective inhibitors of the anaplastic lymphoma kinase” (Bioorg Med Chem, 2010)
